ChEMBL document CHEMBL1149142, “Synthesis, biological activity and molecular modeling of 6-benzylthioinosine analogues as subversive substrates of Toxoplasma gondii adenosine kinase” (2004)

Columns and labels:
Toxoplasma gondii [1] = test: Effect of compound on percent survival of wild type (RH) strain of Toxoplasma gondii grown in human fibroblast cells at 10 uM; type: functional
Summary of the method: (§1)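 Human foreskin fibroblast monolayers (≤30 passages) in RPMI 1640 are infected with tachyzoites at one parasite per cell in 3% FBS for 1 h, then washed, with FBS kept at 10%. Compound is added in 50% ethanol stock (2.5% ethanol final) and incubated 18 h. Medium is replaced with drug-free [5,6-3H]uracil (2 μCi/mL) for 6 h. TCA-precipitable radioactivity is counted; at least triplicates.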

Toxoplasma gondii [2] = test: Effect of compound on percent survival of wild type (RH) strain of Toxoplasma gondii grown in human fibroblast cells at 5 uM; type: functional; summary of the method: as §1
[3] = Effect of compound on percent survival of human fibroblast cells in culture was determined at 0 uM; type: functional
Summary of the method: (§2)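 Uninfected human foreskin fibroblast monolayers (≤30 passages) in RPMI 1640 are attached for at least 24 h at 37 °C in 5% CO2. Compound is added at the same concentrations as in the parasite assay and incubated 48 h. MTT is added for 4 h, formazan is dissolved in DMSO, and absorbance is read at 540 nm; at least triplicates.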

[4] = Effect of compound on percent survival of human fibroblast cells in culture was determined at 10 uM; type: functional; conditions: read-out: Survival; summary of the method: as §2
Toxoplasma gondii [5] = test: Effect of compound on percent survival of wild type (RH) strain of Toxoplasma gondii grown in human fibroblast cells at 0 uM; type: functional; summary of the method: as §1
[6] = Effect of compound on percent survival of human fibroblast cells in culture was determined at 25 uM; type: functional; conditions: read-out: Survival; summary of the method: as §2
Toxoplasma gondii [7] = test: Effect of compound on percent survival of wild type (RH) strain of Toxoplasma gondii grown in human fibroblast cells at 50 uM; type: functional; summary of the method: as §1
[8] = Effect of compound on percent survival of human fibroblast cells in culture was determined at 5 uM; type: functional; conditions: read-out: Survival; summary of the method: as §2
Toxoplasma gondii [9] = test: Effect of compound on percent survival of wild type (RH) strain of Toxoplasma gondii grown in human fibroblast cells at 25 uM; type: functional; summary of the method: as §1
[10] = Effect of compound on percent survival of human fibroblast cells in culture was determined at 50 uM; type: functional; conditions: read-out: Survival; summary of the method: as §2
Toxoplasma gondii [11] = test: Effect of compound on percent survival of adenosine kinase deficient strain of Toxoplasma gondii (TgAKe-3) grown in human fibroblast cells at 50 uM; type: functional; summary of the method: as §1
Toxoplasma gondii [12] = test: Effect of compound on percent survival of adenosine kinase deficient strain of Toxoplasma gondii (TgAKe-3) grown in human fibroblast cells at 0 uM; type: functional; summary of the method: as §1
Toxoplasma gondii [13] = test: Effect of compound on percent survival of adenosine kinase deficient strain of Toxoplasma gondii (TgAKe-3) grown in human fibroblast cells at 10 uM; type: functional; summary of the method: as §1
Toxoplasma gondii [14] = test: Effect of compound on percent survival of adenosine kinase deficient strain of Toxoplasma gondii (TgAKe-3) grown in human fibroblast cells at 5 uM; type: functional; summary of the method: as §1
Toxoplasma gondii [15] = test: Effect of compound on percent survival of adenosine kinase deficient strain of Toxoplasma gondii (TgAKe-3) grown in human fibroblast cells at 25 uM; type: functional; summary of the method: as §1
[16] = substrate: O=[N+]([O-])c1cccc(CSc2ncnc3c2ncn3[C@@H]2O[C@H](CO)[C@@H](O)[C@H]2O)c1; test: (§3) Binding affinity at Toxoplasma gondii adenosine kinase.
Summary of the method: (§4)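 Purified recombinant T. gondii adenosine kinase was expressed in E. coli BL21(DE3)pLysS and purified on two Q-Sepharose columns. The assay contained 50 mM Tris-Cl pH 7.4, 2.5 mM ATP, 5 mM MgCl2, 5 mM creatine phosphate, creatine kinase and 5 μM [8-14C]adenosine, with varied analogue concentrations. Incubation was at 37 °C, stopped by boiling. [14C]AMP was resolved by TLC. Apparent Ki from Dixon plots was taken as apparent Km.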

[17] = substrate: O=[N+]([O-])c1ccc(CSc2ncnc3c2ncn3[C@@H]2O[C@H](CO)[C@@H](O)[C@H]2O)cc1; test: as §3; summary of the method: as §4
[18] = substrate: CC(C)(C)c1ccc(CSc2ncnc3c2ncn3[C@@H]2O[C@H](CO)[C@@H](O)[C@H]2O)cc1; test: as §3; summary of the method: as §4
[19] = substrate: OC[C@H]1O[C@@H](n2cnc3c(SCc4ccc(F)cc4)ncnc32)[C@H](O)[C@@H]1O; test: as §3; summary of the method: as §4
[20] = substrate: OC[C@H]1O[C@@H](n2cnc3c(SCc4ccc(Cl)cc4)ncnc32)[C@H](O)[C@@H]1O; test: as §3; summary of the method: as §4
[21] = substrate: N#Cc1ccc(CSc2ncnc3c2ncn3[C@@H]2O[C@H](CO)[C@@H](O)[C@H]2O)cc1; test: as §3; summary of the method: as §4
[22] = substrate: OC[C@H]1O[C@@H](n2cnc3c(SCc4ccccc4)ncnc32)[C@H](O)[C@@H]1O; test: as §3; summary of the method: as §4
[23] = substrate: COC(=O)c1ccc(CSc2ncnc3c2ncn3[C@@H]2O[C@H](CO)[C@@H](O)[C@H]2O)cc1; test: as §3; summary of the method: as §4
[24] = substrate: COc1ccc(CSc2ncnc3c2ncn3[C@@H]2O[C@H](CO)[C@@H](O)[C@H]2O)cc1; test: as §3; summary of the method: as §4
[25] = substrate: OC[C@H]1O[C@@H](n2cnc3c(SCc4ccc(OC(F)(F)F)cc4)ncnc32)[C@H](O)[C@@H]1O; test: as §3; summary of the method: as §4
[26] = substrate: OC[C@H]1O[C@@H](n2cnc3c(SCc4ccc(Br)cc4)ncnc32)[C@H](O)[C@@H]1O; test: as §3; summary of the method: as §4
[27] = substrate: OC[C@H]1O[C@@H](n2cnc3c(SCc4ccc(Cl)c(Cl)c4)ncnc32)[C@H](O)[C@@H]1O; test: as §3; summary of the method: as §4
[28] = substrate: OC[C@H]1O[C@@H](n2cnc3c(SCc4ccc(Cl)cc4Cl)ncnc32)[C@H](O)[C@@H]1O; test: as §3; summary of the method: as §4
[29] = substrate: Cc1ccc(CSc2ncnc3c2ncn3[C@@H]2O[C@H](CO)[C@@H](O)[C@H]2O)cc1; test: as §3; summary of the method: as §4
[30] = substrate: Cc1cccc(CSc2ncnc3c2ncn3[C@@H]2O[C@H](CO)[C@@H](O)[C@H]2O)c1; test: as §3; summary of the method: as §4
[31] = substrate: OC[C@H]1O[C@@H](n2cnc3c(SCc4c(F)cccc4Cl)ncnc32)[C@H](O)[C@@H]1O; test: as §3; summary of the method: as §4
[32] = substrate: Cc1cc(C)c(CSc2ncnc3c2ncn3[C@@H]2O[C@H](CO)[C@@H](O)[C@H]2O)c(C)c1; test: as §3; summary of the method: as §4
[33] = substrate: OC[C@H]1O[C@@H](n2cnc3c(SCc4cccc(C(F)(F)F)c4)ncnc32)[C@H](O)[C@@H]1O; test: as §3; summary of the method: as §4
[34] = substrate: Nc1ncnc2c1ncn2[C@@H]1O[C@H](CO)[C@@H](O)[C@H]1O; test: as §3; summary of the method: as §4
[35] = substrate: Cc1ccccc1CSc1ncnc2c1ncn2[C@@H]1O[C@H](CO)[C@@H](O)[C@H]1O; test: as §3; summary of the method: as §4
[36] = substrate: OC[C@H]1O[C@@H](n2cnc3c(SCc4ccccc4Cl)ncnc32)[C@H](O)[C@@H]1O; test: as §3; summary of the method: as §4

CCc1nc(N)nc(N)c1-c1ccc(Cl)cc1 [PYRIMETHAMINE]
survival at 10 µM (Toxoplasma gondii [1]): 36.3% | survival at 5 µM (Toxoplasma gondii [2]): 53.8% | Survival [3]: 100% | viability at 10 µM [4]: 98.8% | Survival (Toxoplasma gondii [5]): 100% | viability at 25 µM [6]: 100% | survival at 50 µM (Toxoplasma gondii [7]): 6.9% | viability at 5 µM [8]: 100% | survival at 25 µM (Toxoplasma gondii [9]): 11.8% | viability at 50 µM [10]: 100%

OC[C@H]1O[C@@H](n2cnc3c(SCc4ccc(OC(F)(F)F)cc4)ncnc32)[C@H](O)[C@@H]1O
survival at 10 µM (Toxoplasma gondii [1]): 64.9% | survival at 5 µM (Toxoplasma gondii [2]): 93.1% | survival at 50 µM (Toxoplasma gondii [11]): 95.1% | Survival [3]: 100% | viability at 10 µM [4]: 99.9% | Survival (Toxoplasma gondii [12]): 100% | Survival (Toxoplasma gondii [5]): 100% | viability at 25 µM [6]: 97.4% | survival at 50 µM (Toxoplasma gondii [7]): 44% | survival at 10 µM (Toxoplasma gondii [13]): 100% | viability at 5 µM [8]: 100% | survival at 25 µM (Toxoplasma gondii [9]): 54.5% | survival at 5 µM (Toxoplasma gondii [14]): 100% | viability at 50 µM [10]: 98.6% | survival at 25 µM (Toxoplasma gondii [15]): 97.6%

OC[C@H]1O[C@@H](n2cnc3c(SCc4ccc(Cl)cc4Cl)ncnc32)[C@H](O)[C@@H]1O
survival at 10 µM (Toxoplasma gondii [1]): 79.1% | survival at 5 µM (Toxoplasma gondii [2]): 94.8% | survival at 50 µM (Toxoplasma gondii [11]): 100% | Survival [3]: 100% | viability at 10 µM [4]: 99.2% | Survival (Toxoplasma gondii [12]): 100% | Survival (Toxoplasma gondii [5]): 100% | viability at 25 µM [6]: 94% | survival at 50 µM (Toxoplasma gondii [7]): 0% | survival at 10 µM (Toxoplasma gondii [13]): 100% | viability at 5 µM [8]: 98.1% | survival at 25 µM (Toxoplasma gondii [9]): 34.5% | survival at 5 µM (Toxoplasma gondii [14]): 100% | viability at 50 µM [10]: 99.5% | survival at 25 µM (Toxoplasma gondii [15]): 100%

CC(C)(C)c1ccc(CSc2ncnc3c2ncn3[C@@H]2O[C@H](CO)[C@@H](O)[C@H]2O)cc1
survival at 10 µM (Toxoplasma gondii [1]): 71.7% | survival at 5 µM (Toxoplasma gondii [2]): 83.3% | survival at 50 µM (Toxoplasma gondii [11]): 100% | Survival [3]: 100% | viability at 10 µM [4]: 100% | Survival (Toxoplasma gondii [12]): 100% | Survival (Toxoplasma gondii [5]): 100% | viability at 25 µM [6]: 100% | survival at 50 µM (Toxoplasma gondii [7]): 12.2% | survival at 10 µM (Toxoplasma gondii [13]): 100% | viability at 5 µM [8]: 97.4% | survival at 25 µM (Toxoplasma gondii [9]): 47.2% | survival at 5 µM (Toxoplasma gondii [14]): 100% | viability at 50 µM [10]: 99.7% | survival at 25 µM (Toxoplasma gondii [15]): 100%

Nc1ccc(S(=O)(=O)Nc2ncccn2)cc1 [SULFADIAZINE]
survival at 10 µM (Toxoplasma gondii [1]): 64.5% | survival at 5 µM (Toxoplasma gondii [2]): 75.7% | Survival [3]: 100% | viability at 10 µM [4]: 99.7% | Survival (Toxoplasma gondii [5]): 100% | viability at 25 µM [6]: 99.8% | survival at 50 µM (Toxoplasma gondii [7]): 46.6% | viability at 5 µM [8]: 98.2% | survival at 25 µM (Toxoplasma gondii [9]): 59.2% | viability at 50 µM [10]: 100%

B1: Adenosine kinase (Toxoplasma gondii), Q9TVW2 (protein)
chain: MAVDSSNSATGPMRVFAIGNPILDLVAEVPSSFLDEFFLKRGDATLATPEQMRIYSTLDQFNPTSLPGGSALNSVRVVQKLLRKPGSAGYMGAIGDDPRGQVLKELCDKEGLATRFMVAPGQSTGVCAVLINEKERTLCTHLGACGSFRLPEDWTTFASGALIFYATAYTLTATPKNALEVAGYAHGIPNAIFTLNLSAPFCVELYKDAMQSLLLHTNILFGNEEEFAHLAKVHNLVAAEKTALSTANKEHAVEVCTGALRLLTAGQNTGATKLVVMTRGHNPVIAAEQTADGTVVVHEVGVPVVAAEKIVDTNGAGDAFVGGFLYALSQGKTVKQCIMCGNACAQDVIQHVGFSLSFTSLPC
Km [16]: 3 µM | Km [17]: 1.1 µM | Km [18]: 113 µM | Km [19]: 1.2 µM | Km [20]: 2.1 µM | Km [21]: 0.9 µM | Km [22]: 2.4 µM | Km [23]: 96.1 µM | Km [24]: 2.6 µM | Km [25]: 141 µM | Km [26]: 7.5 µM | Km [27]: 2.5 µM | Km [28]: 0.7 µM | Km [29]: 3.3 µM | Km [30]: 1.3 µM | Km [31]: 37.7 µM | Km [32]: 150 µM | Km [33]: 2.9 µM | Km [34]: 2.4 µM | Km [35]: 1.5 µM | Km [36]: 1.4 µM
